{"source": "ChEMBL document CHEMBL2062429", "about": "“Structure-based design, synthesis, and biological evaluation of dihydroquinazoline-derived potent β-secretase inhibitors” (Bioorg Med Chem Lett, 2012)", "key": {"Beta-secretase 1": {"biological_target": "Beta-secretase 1 (Homo sapiens, UniProt P56817)", "sequence (P56817 whole entry)": "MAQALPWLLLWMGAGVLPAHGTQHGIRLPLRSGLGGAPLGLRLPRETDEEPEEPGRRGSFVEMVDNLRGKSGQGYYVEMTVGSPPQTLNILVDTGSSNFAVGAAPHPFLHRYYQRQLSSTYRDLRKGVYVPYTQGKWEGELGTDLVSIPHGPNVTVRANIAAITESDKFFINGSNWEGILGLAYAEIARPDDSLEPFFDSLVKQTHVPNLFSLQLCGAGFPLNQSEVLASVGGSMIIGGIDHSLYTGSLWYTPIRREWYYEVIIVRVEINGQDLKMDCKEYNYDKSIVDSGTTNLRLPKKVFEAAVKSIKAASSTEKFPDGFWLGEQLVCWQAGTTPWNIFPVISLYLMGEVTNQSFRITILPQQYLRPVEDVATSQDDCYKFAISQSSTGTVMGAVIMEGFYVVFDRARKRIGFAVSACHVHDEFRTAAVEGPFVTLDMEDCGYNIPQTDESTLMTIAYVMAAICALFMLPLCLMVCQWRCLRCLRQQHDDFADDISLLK", "assay": "Inhibition of recombinant beta-secretase 1"}, "[1]": {"assay": "Inhibition of beta-secretase in neuroblastoma cells assessed as inhibition of amyloid beta production", "type": "cell-based", "conditions": "Homo sapiens", "summary_of_the_method": "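Cell-based assay in neuroblastoma cells. IC50 is reported as an average value.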"}}}
{"compound": "Cc1nc(CCN(C(=O)CC[C@@H](C2CCCCC2)N2Cc3cc(Oc4ccccc4)ccc3N=C2N)C2CCCCC2)cs1", "values": [{"measurement": "Ki", "setting": "Beta-secretase 1", "result": 106, "unit": "nM"}]}
{"compound": "CN(C(=O)CC[C@@H](c1ccccc1)N1Cc2cc(Oc3ccccc3)ccc2N=C1N)C1CCCCC1", "values": [{"measurement": "IC50", "setting": "[1]", "result": 482, "unit": "nM"}, {"measurement": "Ki", "setting": "Beta-secretase 1", "result": 164, "unit": "nM"}]}
{"compound": "CN(C(=O)OC[C@@H](c1ccccc1)N1Cc2cc(Oc3ccccc3)ccc2N=C1N)C1CCCCC1", "values": [{"measurement": "IC50", "setting": "[1]", "result": 3400, "unit": "nM"}, {"measurement": "Ki", "setting": "Beta-secretase 1", "result": 783, "unit": "nM"}]}
{"compound": "CN(C(=O)OC[C@@H](C1CCCCC1)N1Cc2cc(Oc3ccccc3)ccc2N=C1N)C1CCCCC1", "values": [{"measurement": "Ki", "setting": "Beta-secretase 1", "result": 37.5, "unit": "nM"}]}
{"compound": "NC1=Nc2ccc(Oc3ccccc3)cc2CN1[C@@H](COC(=O)NC1CCCCC1)C1CCCCC1", "values": [{"measurement": "Ki", "setting": "Beta-secretase 1", "result": 60, "unit": "nM"}]}
{"compound": "CN(C(=O)CC[C@@H]([C@H]1CCCOC1)N1Cc2cc(Oc3ccccc3)ccc2N=C1N)C1CCCCC1", "values": [{"measurement": "Ki", "setting": "Beta-secretase 1", "result": 122, "unit": "nM"}]}
{"compound": "Cc1nc(CN(C(=O)OC[C@@H](C2CCCCC2)N2Cc3cc(Oc4ccccc4)ccc3N=C2N)C2CCCCC2)cs1", "values": [{"measurement": "Ki", "setting": "Beta-secretase 1", "result": 1460, "unit": "nM"}]}
{"compound": "Cc1nc(CN(C(=O)CC[C@@H](C2CCCCC2)N2Cc3cc(Oc4ccccc4)ccc3N=C2N)C2CCCCC2)cs1", "values": [{"measurement": "IC50", "setting": "[1]", "result": 390, "unit": "nM"}, {"measurement": "Ki", "setting": "Beta-secretase 1", "result": 79, "unit": "nM"}]}
{"compound": "Cc1nc(C(C)N(C(=O)CC[C@@H](C2CCCCC2)N2Cc3cc(Oc4ccccc4)ccc3N=C2N)C2CCCCC2)cs1", "note": "(stereo partly drawn)", "values": [{"measurement": "Ki", "setting": "Beta-secretase 1", "result": 104, "unit": "nM"}]}
{"compound": "CC(C)c1nc(CN(C(=O)CC[C@@H](C2CCCCC2)N2Cc3cc(Oc4ccccc4)ccc3N=C2N)C2CCCCC2)cs1", "values": [{"measurement": "Ki", "setting": "Beta-secretase 1", "result": 144, "unit": "nM"}]}
{"compound": "COCc1nc(CN(C(=O)CC[C@@H](C2CCCCC2)N2Cc3cc(Oc4ccccc4)ccc3N=C2N)C2CCCCC2)cs1", "values": [{"measurement": "IC50", "setting": "[1]", "result": 21, "unit": "nM"}, {"measurement": "Ki", "setting": "Beta-secretase 1", "result": 13, "unit": "nM"}]}
{"compound": "Cn1cc(CN(C(=O)CC[C@@H](C2CCCCC2)N2Cc3cc(Oc4ccccc4)ccc3N=C2N)C2CCCCC2)cn1", "values": [{"measurement": "IC50", "setting": "[1]", "result": 23, "unit": "nM"}, {"measurement": "Ki", "setting": "Beta-secretase 1", "result": 11, "unit": "nM"}]}
{"compound": "NC1=Nc2ccc(Oc3ccccc3)cc2CN1[C@@H](CCC(=O)N(Cc1cn[nH]c1)C1CCCCC1)C1CCCCC1", "values": [{"measurement": "Ki", "setting": "Beta-secretase 1", "result": 23, "unit": "nM"}]}
{"compound": "Cc1[nH]ncc1CN(C(=O)CC[C@@H](C1CCCCC1)N1Cc2cc(Oc3ccccc3)ccc2N=C1N)C1CCCCC1", "values": [{"measurement": "IC50", "setting": "[1]", "result": 51, "unit": "nM"}, {"measurement": "Ki", "setting": "Beta-secretase 1", "result": 39, "unit": "nM"}]}
{"compound": "CN(C(=O)CC[C@@H](C1CCCCC1)N1Cc2cc(Oc3ccccc3)ccc2N=C1N)C1CCCCC1", "values": [{"measurement": "IC50", "setting": "[1]", "result": 71, "unit": "nM"}]}
{"compound": "CN(C(=O)OC[C@@H](C1CCCOC1)N1Cc2cc(Oc3ccccc3)ccc2N=C1N)C1CCCCC1", "note": "(mixture of isomers)", "values": [{"measurement": "IC50", "setting": "[1]", "result": 1100, "unit": "nM"}, {"measurement": "Ki", "setting": "Beta-secretase 1", "result": 104, "unit": "nM"}]}
